ChEMBL document CHEMBL4371016, “Proline- and Arginine-Rich Peptides as Flexible Allosteric Modulators of Human Proteasome Activity” (J Med Chem, 2019)
Activity calls are given as the source filed them. No cut-off for these calls is given here. Residues, ends and D or L forms follow the SMILES beside them.

Columns and labels:
[1] = biological target: T1, Proteasome component C5 (Homo sapiens) (UniProt P20618); assay: Positive allosteric modulation of latent human erythrocytes 20S proteasome caspase like activity at 10 uM measured every 1 min up to 60 mins by fluorescence assay relative to control
T1 sequence (whole entry): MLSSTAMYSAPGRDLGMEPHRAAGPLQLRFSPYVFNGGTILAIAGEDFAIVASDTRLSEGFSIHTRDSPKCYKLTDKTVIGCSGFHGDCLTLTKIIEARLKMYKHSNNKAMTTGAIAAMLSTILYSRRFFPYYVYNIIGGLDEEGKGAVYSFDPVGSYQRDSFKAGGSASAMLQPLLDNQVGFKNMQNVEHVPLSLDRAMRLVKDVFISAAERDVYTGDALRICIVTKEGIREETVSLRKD

[2] = biological target: T2, Proteasome Macropain subunit MB1 (Homo sapiens) (UniProt P28074); assay: Negative allosteric modulation of 10 uM Rpt5-activated human erythrocytes 20S proteasome chymotrypsin like activity up to 10 uM using Suc-LLVY-AMC as substrate measured every 1 min up to 60 mins by fluorescence assay
T2 sequence (whole entry): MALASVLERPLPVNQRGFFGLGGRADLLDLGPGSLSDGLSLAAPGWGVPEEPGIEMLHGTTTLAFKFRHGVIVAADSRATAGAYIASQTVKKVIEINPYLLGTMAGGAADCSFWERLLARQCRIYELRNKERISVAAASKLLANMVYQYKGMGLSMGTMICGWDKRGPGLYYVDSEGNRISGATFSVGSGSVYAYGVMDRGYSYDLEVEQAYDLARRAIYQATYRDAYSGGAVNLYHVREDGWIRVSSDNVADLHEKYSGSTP

[3] = biological target: T2, Proteasome Macropain subunit MB1 (Homo sapiens); assay: Positive allosteric modulation of latent human erythrocytes 20S proteasome chymotrypsin like activity at 25 uM using LFP as substrate measured every 2 mins up to 60 mins by fluorescence assay relative to control
[4] = biological target: T2, Proteasome Macropain subunit MB1 (Homo sapiens); assay: Negative allosteric modulation of SDS-activated human erythrocytes 20S proteasome chymotrypsin like activity up to 10 uM using LFP as substrate measured every 2 mins up to 60 mins by fluorescence assay
[5] = biological target: T3, 20S proteasome (Homo sapiens) (UniProt P49721+P20618+P28074+P28062+P28065+P28072+P25786+P25787+P25788+P25789+P28066+P60900+O14818+Q8TAA3+P40306+A5LHX3+P49720+P28070+Q99436); assay: Positive allosteric modulation of SDS-activated human erythrocytes 20S proteasome assessed as increase in yeast enolase degradation at 1 uM after 4 hr by SDS-PAGE analysis relative to control
[6] = biological target: T3, 20S proteasome (Homo sapiens); assay: Negative allosteric modulation of SDS-activated human erythrocytes 20S proteasome assessed as reduction in human alpha-synuclein degradation at 1 uM after 1 hr by SDS-PAGE analysis
Summary of the method: (§1)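 Human α-synuclein or yeast enolase digested by human 20S activated with 0.01% SDS (20S:substrate 1:100 pmol α-syn, 1:10 pmol enolase) in 20 mM HEPES pH 7.4 at 37 °C for 1 h (α-syn) or 4 h (enolase). DMSO at or below 0.05%. SDS–PAGE (12% or 10%) with Coomassie staining; remaining substrate densitometry as percent of control; at least three experiments, mean ± SEM.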

[7] = biological target: T2, Proteasome Macropain subunit MB1 (Homo sapiens); assay: Positive allosteric modulation of latent human erythrocytes 20S proteasome chymotrypsin like activity using LFP as substrate measured every 2 mins up to 60 mins by fluorescence assay
[8] = biological target: T2, Proteasome Macropain subunit MB1 (Homo sapiens); assay: Stimulation of 20S proteasome chymotrypsin like activity in human primary fibroblasts at 10 uM preincubated for 24 hrs followed by Suc-LLVY-AMC substrate addition and measured at 2 mins interval up to 60 mins by fluorescence assay relative to control
Summary of the method: (§2)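 Fibroblasts (GM04390, 3% O2, 37 °C) exposed to 0.1–20 μM peptide or DMSO for 24 h after Optimem switch. Cells scraped, lysed in 50 mM Tris/HCl pH 7.4, 5 mM MgCl2, 1 mM DTT by mechanical lysis and freeze fractionation. Bradford-normalised lysate (1 μg in 100 μL) incubated with 50 μM Suc-LLVY-AMC; fluorescence ex 370/em 460 nm.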

[9] = biological target: T3, 20S proteasome (Homo sapiens); assay: Positive allosteric modulation of SDS-activated human erythrocytes 20S proteasome assessed as increase in human alpha-synuclein degradation at 10 uM after 1 hr by SDS-PAGE analysis
[10] = biological target: Proteasome subunit beta type-6 (Homo sapiens) (UniProt P28072); assay: Positive allosteric modulation of latent human erythrocytes 20S proteasome caspase like activity at 10 uM using Z-LLE-AMC as substrate measured every 1 min up to 60 mins by fluorescence assay relative to control
[11] = biological target: T2, Proteasome Macropain subunit MB1 (Homo sapiens); assay: Positive allosteric modulation of latent human erythrocytes 20S proteasome chymotrypsin like activity at 25 uM using Suc-LLVY-AMC as substrate measured every 2 mins up to 60 mins by fluorescence assay relative to control
[12] = biological target: T2, Proteasome Macropain subunit MB1 (Homo sapiens); assay: Positive allosteric modulation of 1 uM Rpt5-activated human erythrocytes 20S proteasome chymotrypsin like activity up to 10 uM using Suc-LLVY-AMC as substrate measured every 1 min up to 60 mins by fluorescence assay
[13] = biological target: T3, 20S proteasome (Homo sapiens); assay: Effect on alpha-face conformations of latent human erythrocytes 20S proteasome assessed as open state conformation at 1 uM by atomic force microscopic method (reference value: 7%)
[14] = biological target: T2, Proteasome Macropain subunit MB1 (Homo sapiens); assay: Stimulation of 20S proteasome chymotrypsin like activity in human primary fibroblasts preincubated for 24 hrs followed by Suc-LLVY-AMC substrate addition and measured at 2 mins interval up to 60 mins by fluorescence assay
Summary of the method: as §2

[15] = biological target: T3, 20S proteasome (Homo sapiens); assay: Effect on alpha-face conformations of latent human erythrocytes 20S proteasome assessed as intermediate state conformation at 1 uM by atomic force microscopic method (reference value: 22%)
[16] = biological target: T3, 20S proteasome (Homo sapiens); assay: Positive allosteric modulation of SDS-activated human erythrocytes 20S proteasome assessed as increase in yeast enolase degradation at 10 uM after 4 hr by SDS-PAGE analysis
[17] = biological target: T2, Proteasome Macropain subunit MB1 (Homo sapiens); assay: Positive allosteric modulation of latent human erythrocytes 20S proteasome chymotrypsin like activity up to 10 uM using LFP as substrate measured every 2 mins up to 60 mins by fluorescence assay
[18] = biological target: T3, 20S proteasome (Homo sapiens); assay: Effect on alpha-face conformations of latent human erythrocytes 20S proteasome assessed as closed state conformation at 10 uM by atomic force microscopic method (reference value: 70%)
[19] = biological target: T3, 20S proteasome (Homo sapiens); assay: Negative allosteric modulation of SDS-activated human erythrocytes 20S proteasome assessed as reduction in yeast enolase degradation at 1 uM after 4 hr by SDS-PAGE analysis
[20] = biological target: T3, 20S proteasome (Homo sapiens); assay: Negative allosteric modulation of SDS-activated human erythrocytes 20S proteasome assessed as reduction in human alpha-synuclein degradation at 10 uM after 1 hr by SDS-PAGE analysis
Summary of the method: as §1

[21] = biological target: T1, Proteasome component C5 (Homo sapiens); assay: Negative allosteric modulation of SDS-activated human erythrocytes 20S proteasome caspase like activity at lower concentration using Z-LLE-AMC as substrate measured every 2 mins up to 60 mins by fluorescence assay
[22] = biological target: T3, 20S proteasome (Homo sapiens); assay: Effect on alpha-face conformations of latent human erythrocytes 20S proteasome assessed as intermediate state conformation at 10 uM by atomic force microscopic method (reference value: 22%)
[23] = biological target: T2, Proteasome Macropain subunit MB1 (Homo sapiens); assay: Positive allosteric modulation of latent human erythrocytes 20S proteasome chymotrypsin like activity up to 10 uM using Suc-LLVY-AMC as substrate measured every 2 mins up to 60 mins by fluorescence assay
Summary of the method: (§3)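 1.4 nM CP (0.001 mg/mL) in 50 mM Tris-HCl pH 8.0, activated with 0.005% SDS where stated, otherwise latent. Suc-LLVY-AMC at 100 μM final. AMC fluorescence read every 2 min up to 60 min at 37 °C. Activity relative to DMSO-treated enzyme, from at least three independent replicates. Peptide stocks 10 mM in DMSO.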

[24] = biological target: T2, Proteasome Macropain subunit MB1 (Homo sapiens); assay: Positive allosteric modulation of latent human erythrocytes 20S proteasome chymotrypsin like activity up to 10 uM using LFP as substrate measured every 2 mins up to 60 mins by fluorescence assay
[25] = biological target: Proteasome Macropain subunit (Homo sapiens) (UniProt P49721); assay: Negative allosteric modulation of SDS-activated human erythrocytes 20S proteasome trypsin like activity at 10 uM using Boc-LRR-AMC as substrate measured every 2 mins up to 60 mins by fluorescence assay
[26] = biological target: T3, 20S proteasome (Homo sapiens); assay: Effect on alpha-face conformations of latent human erythrocytes 20S proteasome assessed as open state conformation at 10 uM by atomic force microscopic method (reference value: 7%)
[27] = biological target: T3, 20S proteasome (Homo sapiens); assay: Negative allosteric modulation of SDS-activated human erythrocytes 20S proteasome assessed as reduction in yeast enolase degradation at 10 uM after 4 hr by SDS-PAGE analysis
[28] = biological target: T3, 20S proteasome (Homo sapiens); assay: Effect on alpha-face conformations of latent human erythrocytes 20S proteasome assessed as closed state conformation at 1 uM by atomic force microscopic method (reference value: 70%)
[29] = biological target: T2, Proteasome Macropain subunit MB1 (Homo sapiens); assay: Negative allosteric modulation of SDS-activated human erythrocytes 20S proteasome chymotrypsin like activity using Suc-LLVY-AMC as substrate measured every 2 mins up to 60 mins by fluorescence assay
Summary of the method: as §3

[30] = biological target: T2, Proteasome Macropain subunit MB1 (Homo sapiens); assay: Positive allosteric modulation of latent human erythrocytes 20S proteasome chymotrypsin like activity at 5 uM using Suc-LLVY-AMC as substrate measured every 2 mins up to 60 mins by fluorescence assay relative to control

Proteasome Macropain subunit (Homo sapiens), sequence (P49721 whole entry): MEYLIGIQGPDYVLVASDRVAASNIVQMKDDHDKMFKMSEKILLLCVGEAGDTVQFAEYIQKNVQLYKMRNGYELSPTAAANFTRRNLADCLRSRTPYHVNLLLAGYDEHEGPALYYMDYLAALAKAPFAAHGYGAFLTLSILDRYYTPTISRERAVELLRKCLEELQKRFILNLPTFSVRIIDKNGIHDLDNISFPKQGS
Proteasome subunit beta type-6 (Homo sapiens), sequence (P28072 whole entry, looked up): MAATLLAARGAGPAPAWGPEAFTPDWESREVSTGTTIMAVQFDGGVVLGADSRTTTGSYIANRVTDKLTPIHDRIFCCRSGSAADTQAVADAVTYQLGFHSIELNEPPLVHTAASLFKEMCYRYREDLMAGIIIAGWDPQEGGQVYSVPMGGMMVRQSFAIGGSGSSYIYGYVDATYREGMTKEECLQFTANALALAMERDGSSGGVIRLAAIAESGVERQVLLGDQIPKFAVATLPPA

| Compound | Activity [4] | Activity [6] | Activity [13] [%] | Activity [17] | Activity [19] | Activity [20] | Activity [21] | Activity [24] | Activity [25] | Activity [27] | further results |
| --- | --- | --- | --- | --- | --- | --- | --- | --- | --- | --- | --- |
| C[C@H](NC(=O)[C@H](Cc1ccc(O)cc1)NC(=O)[C@H](Cc1ccc(O)cc1)NC(=O)[C@@H]1CCCN1C(=O)[C@@H]1CCCN1C(=O)[C@@H]1CCCN1C(=O)[C@@H]1CCCN1C(=O)[C@H](CCCNC(=N)N)NC(=O)[C@H](CCCNC(=N)N)NC(=O)[C@@H](N)CCCNC(=N)N)C(=O)O (H-RRRPPPPYYA-OH) | inactive | inactive | 18 | – | – | – | – | – | – | – | fold change (FC) [1]: 5 to 7; Activity [2]: inactive; fold change (FC) [3]: 14; fold change (FC) [5]: > 2; Activity [7]: Dose-dependent effect; fold change (FC) [8]: 3; Activity [9]: Active; fold change (FC) [10]: 5 to 7; fold change (FC) [11]: < 7; fold change (FC) [12]: 2; Activity [14]: Dose-dependent effect; Activity [15]: 36%; Activity [16]: Active |
| CC(C)C[C@H](NC(=O)[C@H](Cc1ccc(O)cc1)NC(=O)[C@@H]1CCCN1C(=O)[C@@H]1CCCN1C(=O)[C@H](CCCNC(=N)N)NC(=O)[C@@H]1CCCN1C(=O)[C@H](CCCNC(=N)N)NC(=O)[C@H](CCCNC(=N)N)NC(=O)[C@@H](N)CCCNC(=N)N)C(=O)N1CCC[C@H]1C(=O)N[C@@H](CCCNC(=N)N)C(=O)N[C@@H](Cc1c[nH]c2ccccc12)C(=O)NCC(=O)O (H-RRRPRPPYLPRWG-OH) | Active | Active | < 3 | inactive | Active | Active | Active | inactive | Active | Active | Activity [18]: 57%; Activity [22]: 25%; Activity [23]: inactive; Activity [26]: 18%; Activity [28]: 73%; Activity [29]: Dose-dependent effect |
| CC(C)C[C@H](NC(=O)[C@H](Cc1ccc(O)cc1)NC(=O)[C@H](CCCNC(=N)N)NC(=O)[C@H](CCCNC(=N)N)NC(=O)[C@@H](N)CCCNC(=N)N)C(=O)N1CCC[C@H]1C(=O)N[C@@H](CCCNC(=N)N)C(=O)N[C@@H](Cc1c[nH]c2ccccc12)C(=O)NCC(N)=O (H-RRRYLPRWG-NH2) | Active | – | – | inactive | inactive | Active | Active | inactive | Active | inactive | fold change (FC) [30]: 2 |
